Paper PMC5976445 (Journal of inorganic biochemistry, 2018)
Like-named read-outs stand apart in the source and are kept apart here.

Tests used:
CYP101D1 [1] = molecular target: T1, CYP101D1 (Novosphingobium aromaticivorans, UniProt Q2GB12); assay: isothermal titration calorimetry; format: binding
T1 sequence (Q2GB12 1-421): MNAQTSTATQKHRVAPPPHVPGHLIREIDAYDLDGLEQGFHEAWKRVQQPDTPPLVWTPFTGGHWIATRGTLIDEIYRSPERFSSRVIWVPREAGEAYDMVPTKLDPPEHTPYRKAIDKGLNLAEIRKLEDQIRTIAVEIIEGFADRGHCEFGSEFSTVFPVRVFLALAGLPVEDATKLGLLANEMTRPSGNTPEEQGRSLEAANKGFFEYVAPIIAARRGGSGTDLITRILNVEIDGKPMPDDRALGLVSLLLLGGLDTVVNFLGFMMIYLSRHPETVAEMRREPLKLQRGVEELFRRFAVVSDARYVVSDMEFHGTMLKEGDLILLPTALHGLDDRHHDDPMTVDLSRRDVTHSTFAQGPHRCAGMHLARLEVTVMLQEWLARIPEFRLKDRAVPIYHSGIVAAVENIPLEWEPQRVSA
Procedure, shortened: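 CYP101D1, expressed His-tagged in E. coli BL21(DE3), Ni-IMAC purified, thrombin-cleaved and gel-filtered. ITC at 25°C in 50 mM potassium phosphate without reducing agents. Either 600 μM–1 mM test compound was titrated into 40–50 μM CYP101D1, or 2 mM redox partner into 50 μM CYP101D1 (±1 mM camphor). 18 × 2 μL injections, 150 s apart, 750 rpm. Corrected for dilution enthalpy. 3–5 runs.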

CYP101D1 [2] = molecular target: CYP101D1 (UniProt Q2GB12); assay: ITC
CYP101D1 [3] = molecular target: CYP101D1 (UniProt Q2GB12); assay: ITC; remark: listed apart in the source
CYP101D1 [4] = molecular target: CYP101D1 (UniProt Q2GB12); assay: ITC; remark: listed apart in the source
CYP101D1 [5] = molecular target: CYP101D1 (UniProt Q2GB12); assay: ITC; remark: listed apart in the source

CC1(C)[C@@H]2CC[C@@]1(C)C(=O)C2 [D-camphor]
Kd (CYP101D1 [1]): 14.9 µM

Arx (natural protein)
Kd (CYP101D1 [2]): 97.7 µM | Kd (CYP101D1 [3]): 94.8 µM | dH (CYP101D1 [3]): -18.2 kcal/mol | Kd (CYP101D1 [4]): 43.3 µM | Kd (CYP101D1 [5]): 41.1 µM | dH (CYP101D1 [5]): -12.1 kcal/mol
